Assay outcomes from PubChem.
In the library only some 2.8% were active in any assay of this set; here they are far more common.
Rtt109 Vps75 = blocks Candida albicans Rtt109/Vps75 acetyltransferase activity; Q5AAJ8; purified Rtt109/Vps75, ThioGlo CoA-SH fluorescence, 4 h; inhibition, % at 34.9 µM; 0.16% of 330,000 active; AID 540336;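 active means inhibition of at least 50% in every replicate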
NR3A LBD binder = modulators (binders) of human NR3A ligand-binding domain. NR3A LBD differential scanning fluorimetry, Tm shift; 0% = protein alone, 100% = glycine-bound protein. Tm shift relative to glycine control, % at 25 µM. 2.5% of 340,000 active;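 active means melting temperature shift of at least 10% of the positive control shift, at one fixed dose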
JMJD2C inh = inhibitors of human GASC-1 (JMJD2C) demethylase | Q9H3R0 | GST-JMJD2C(1-420) H3K9me3 demethylation, DELFIA europium | inhibition, % at 2.35 µM | 0.069% of 330,000 active | AID 2099;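 active means more than half of a compound's replicate wells show inhibition beyond 50%, single wells judged on their own value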;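 further: signal counts dimethyl H3K9 product captured on neutravidin plate; 0% = median of DMSO wells and 100% = 0.3 times that DMSO median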
Target sequence (Q9H3R0 1-420 limits assumed): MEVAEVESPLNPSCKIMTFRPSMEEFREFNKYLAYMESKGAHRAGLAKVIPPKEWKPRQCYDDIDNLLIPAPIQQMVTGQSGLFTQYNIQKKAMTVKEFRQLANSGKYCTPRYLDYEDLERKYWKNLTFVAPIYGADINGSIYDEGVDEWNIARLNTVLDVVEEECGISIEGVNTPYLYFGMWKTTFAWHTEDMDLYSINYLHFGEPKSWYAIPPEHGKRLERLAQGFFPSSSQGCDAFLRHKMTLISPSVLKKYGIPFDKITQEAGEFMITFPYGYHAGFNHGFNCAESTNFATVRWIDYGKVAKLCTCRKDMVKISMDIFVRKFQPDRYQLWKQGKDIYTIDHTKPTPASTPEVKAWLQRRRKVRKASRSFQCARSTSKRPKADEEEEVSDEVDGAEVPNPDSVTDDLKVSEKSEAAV
T cell modulator = modulates CD8 T cell binding to vesicles. AID 2052. 2C CD8+ T cell-vesicle binding, flow cytometry; hits give low values. 0.068% of 330,000 active. response (vesicle binding), % at 7 µM;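 active means response, share of CD8 T cells binding vesicles, and their 90th percentile fluorescence all below set limits, cut at about 80% in these data, passing the limit was not always enough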;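 further: values below 100% mean blocked vesicle binding to the CD8+ T cells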
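incubation = binding step 1.5 h, 37 °C, antibody labelling 20 min, ice | test system = 2C mouse CD8+ T cells | read-out basis = percent CD8+ FL2 mean versus row control | controls = Peptide-free naked vesicles (low) and QL9 vesicles with 0.7% DMSO vehicle (high) | detection = flow cytometry of vesicle-bound cells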
Active calls of the source: *; i = inactive; . = not tested or not shown.

SMILES	Rtt109 Vps75	NR3A LBD binder	JMJD2C inh	T cell modulator
Cc1nc(NC(=O)c2ccco2)sc1C(=O)Nc1ccc(Br)cc1	7.9	15.3*	-22.6	317.0
CCOc1ccc(-c2ccc(/C=C3/C(=N)N4C(C)=CSC4=NC3=O)o2)c([N+](=O)[O-])c1	1.8	2.6	-1.5	169.1
CCc1ccc(-c2cc(C(=O)NN3CCOCC3)c3ccccc3n2)cc1	-5.8	11.0*	11.0	425.2
O=C(O)CN1C(=O)/C(=C\C(Br)=C\c2ccccc2)SC1=S	15.8	13.3*	-0.9	111.6
Oc1ccc(C[C@@H]2CNC(=S)N2CCc2cc(C(F)(F)F)cc(C(F)(F)F)c2)cc1	-4.3	33.6*	-2.3	537.3
Clc1ccc(/C=C/c2nc3ccccc3[nH]2)c(Cl)c1	-17.0	17.1*	-1.6	256.4
Cc1ccc(S(=O)(=O)N(C)CC(=O)OCC(=O)N2CCCC2=O)cc1	-4.1	-1.5	5.1	246.6
Cc1cc(NC(=S)Nc2ccc(C)c(Cl)c2)n[nH]1	-2.1	-6.0	-6.6	101.0
Cc1cccc(C(=O)Nc2ccc(C(=O)/C=C/c3ccncc3)cc2)c1	-0.2	15.6*	-2.0	115.7
CCCC(=O)Nc1ccc(C(=O)Nc2nnc(COC)s2)cc1	-3.8	-26.5	19.0	i
CCc1c(C)sc(NC(=S)N2CC(C)OC(C)C2)c1C(=O)OC (stereo unspecified)	4.9	13.4*	-2.4	i
COc1cc(C(=O)Nc2sc(C)c(C)c2C(=O)O)cc(OC)c1OC	3.9	15.5*	8.0	108.8
CC1CN(Cc2c(O)ccc3c2oc(=O)c2ccccc23)CC(C)O1 (stereo unspecified)	5.9	0.5	53.6*	147.3
O=C(CNc1cccc(F)c1)Nc1cccc(S(=O)(=O)N2CCCCC2)c1	2.6	14.1*	.	.
COc1ccc(/C=N/NC(=O)c2ccccc2OC)cc1COc1ccccc1[N+](=O)[O-]	3.4	-3.8	-1.3	225.9
O=C(NCCc1ccccc1)Nc1cccc(Cl)c1	4.5	20.0*	2.6	252.8
Cc1ccc(S(=O)(=O)CCC(=O)OCc2nnc(-c3ccccc3)o2)cc1	1.2	2.6	5.1	437.7
CC1CN(C=O)CC(C)N1CCN1C(C)CN(C=O)CC1C (stereo unspecified)	-0.3	0.5	.	.
O=c1cc(-c2ccc(O)c(O)c2)oc2cc(O)cc(O)c12	1.1	9.9	-3.8	619.9
COc1ccc2nc(N3CCCC(C(=O)NCCCN4C(C)CCCC4C)C3)sc2c1 (stereo unspecified)	-9.1	-0.4	2.0	334.2
COc1cc(/C=C/C(=O)OCC(=O)N2CCCC2)cc(OC)c1OC	-4.6	-0.9	.	142.7
CCOC(=O)N1CCN(C(=O)COC(=O)C2CCN(S(=O)(=O)c3c(C)c(C)cc(C)c3C)CC2)CC1	-15.2	-0.1	-1.0	744.4
COC(=O)c1cnn(-c2ccc(C)c(C)c2)c1-n1cccc1	8.2	11.1*	2.5	328.8
CCNC(=S)/N=C(/Nc1ccccc1)Nc1nc(C)cc(C)n1	.	0.5	-1.6	498.6
CC(C)Oc1cccc(C(=O)NC(=S)Nc2ccccc2N2CCOCC2)c1	3.8	20.4*	0.8	281.9
SMILES	Rtt109 Vps75	NR3A LBD binder	JMJD2C inh	T cell modulator
CCOC(=O)C1CCN(c2nc(C)cc(C)c2C#N)CC1	1.2	0.2	3.0	175.2
CN(C)C(=O)CSc1ccccc1C(=O)OCC(=O)NC1CC1	-7.3	1.2	9.9	104.0
COC1CCCCC1NS(=O)(=O)c1ccccc1 (stereo unspecified)	-13.0	18.4*	11.8	288.3
CC1(C)O[C@@H]2[C@H](O1)[C@@H](COS(=O)(=O)O)O[C@H]2n1cc(Br)c(=O)[nH]c1=O	1.1	-2.7	-11.5	381.6
COc1ccc(NC(=S)NNC(=S)Nc2cccc(C(F)(F)F)c2)cc1	1.6	33.6*	-7.2	972.4
Cc1nn(-c2ccccc2)c(C)c1/C=N/NC(=O)CSc1nnc(SCc2ccccc2Cl)s1	-9.0	11.1*	3.9	217.2
CC(=O)c1ccc(N/C=C\C(=O)c2ccc(C)cc2)cc1	-0.5	-7.8	-15.3	172.9
O=C(/C=C/c1ccc(Cl)cc1)Nn1c(-c2cccs2)nc2ccccc2c1=O	-3.2	13.5*	2.4	287.0
CC(C)C(c1nnnn1Cc1ccc2c(c1)OCO2)N1CCN(c2ccccc2)CC1 (stereo unspecified)	-2.2	12.6*	6.3	727.4
COC(=O)C1OC(OC2CC[C@]3(C)C(CC[C@@]4(C)[C@@H]3CC=C3[C@@H]5CC(C)(C)CC[C@]5(C(=O)OC5OC(CO)C(O)C(O)C5O)CC[C@]34C)C2(C)C)C(O)C(O)C1O[C@H]1OCC(O)C(O)C1O (stereo partly specified)	-3.6	14.6*	6.9	i
CCOC(=O)c1c(N)sc(C(=O)Nc2ccc3c(c2)OCO3)c1C	2.1	27.7*	-17.3	311.0
O=C(NC1CCS(=O)(=O)C1)c1cccnc1 (stereo unspecified)	.	.	-1.0	27.4*
O=C(N1CCOCC1)N1CCN(S(=O)(=O)c2cccc([N+](=O)[O-])c2)CC1	3.1	0.6	6.4	209.0
O=C(c1ccccc1)N1CCCc2ccccc21	1.1	-1.5	1.5	198.9
O=C(Nc1cccc(Cl)c1Cl)c1cc(S(=O)(=O)NCCc2ccccc2)ccc1F	-4.3	18.5*	-3.0	243.1
CCn1c(=S)sc2c(=O)n(CC(=O)Nc3cccc(Cl)c3)c(C)nc21	12.3	33.1*	-0.1	194.5
CCN(CC)c1ccc(S(=O)(=O)N2CCOCC2)cc1NC(=O)CSc1nnc(N)s1	34.8	-0.5	-8.3	678.7
COC(=O)CNC(c1ccccc1)c1cc(Br)ccc1NS(=O)(=O)c1ccc(C)cc1 (stereo unspecified)	3.8	16.0*	-4.2	985.8
OCc1ncc(-c2ccccc2)s1	0.3	10.3*	-12.7	185.8
COc1ccccc1CNC(=O)c1ccc(CS(=O)(=O)c2ccc(C)cc2)o1	-10.0	1.5	-5.1	346.1
O=C(Nc1ccccc1)Nc1cccc(C(F)(F)F)c1	5.8	26.6*	-0.2	409.1
Nc1nc(-c2ccc(Cl)cc2)c(N=Nc2ccc(S(=O)(=O)N3CCOCC3)cc2)s1	11.9	17.2*	-0.7	384.3
CCc1ccccc1NC(=O)Nc1ccc(F)cc1	.	0.1	14.8	430.1
N#CC1=C(SCC(=O)NC23CC4CC(CC(C4)C2)C3)NC(=O)C(C#N)C12CCCCC2 (stereo unspecified)	.	12.1*	4.9	608.3
O=C(Nc1ccccc1F)N1CCC(NC(=O)C23CC4CC(CC(C4)C2)C3)CC1	6.8	-1.5	8.1	426.5
Cc1occc1C(=O)N/N=C/c1ccc(OCc2ccccc2)cc1	-9.7	34.6*	-1.5	369.4
COc1ccc(NC(=O)CN(C)C(=O)CCNC(=O)c2ccccc2OC)cc1	-10.2	-0.3	2.6	348.1
c1ccc(-c2nnc3ccc(N4CCCC4)nn23)cc1	-0.9	-1.3	-10.6	287.6
Cc1ccc(-n2c(C)cc(C3N=C(N)Nc4nc5ccccc5n43)c2C)c(C)c1 (stereo unspecified)	0.7	-22.9	-0.3	477.3
Cc1cc(=O)n2[nH]c(Nc3cccc(Cl)c3)nc2n1	0.6	-0.7	5.3	140.2
